# Measurements from ChEMBL document CHEMBL4680229, “Design, synthesis and bioactivity study of N-salicyloyl tryptamine derivatives as multifunctional agents for the treatment of neuroinflammation” (Eur J Med Chem, 2020).
# The source made the active and inactive calls. The calls are words filed in the database; no cut-off is given here.
# Tests used:
# [1] = Cmax in Sprague-Dawley rat at 50 mg/kg, ip up to 24 hrs by LC-MS analysis; type: ADME, organism-based; parameters: route intraperitoneal, dose 50 mg/kg, time <=24; conditions: in vivo
# How it was run: (§1)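 Male Sprague-Dawley rats, six per group, single 50 mg/kg intraperitoneal dose; parameters derived by non-compartmental analysis using the linear trapezoidal method; mean ± SD, n = 6.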
# [2] = target: Prostaglandin G/H synthase 1 (Homo sapiens) (UniProt P23219); assay: Inhibition of human COX1 assessed as reduction in PGF2alpha formation using arachidonic acid as substrate incubated for 10 mins by ELISA
# BV-2 [3] = assay: Antiinflammatory activity against LPS-induced mouse BV-2 cells assessed as decrease in COX2 protein expression at 40 uM after 24 hrs by Western blot analysis; type: functional, cell-based
# How it was run: (§2)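 BV2 cells in DMEM with 10% FBS; LPS 1 μg/mL plus compound at 10, 20 or 40 μM final for 24 h. Lysates in RIPA with 1 mM PMSF; 30 μg protein on 8% SDS-PAGE and blotted for iNOS and COX-2, GAPDH as reference; ECL detection and densitometry; at least three independent experiments.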
# BV-2 [4] = assay: Cytotoxicity against mouse BV-2 cells assessed as reduction in cell viability after 24 hrs by MTT assay; type: cell-based; conditions: BV-2, 24 h
# How it was run: (§3)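 C6 or BV2 cells seeded at 1–5×10^5 per well; after 12 h exposed to 0, 6.25, 12.5, 25, 50 or 100 μM (final, DMSO <0.4%) for 24 h. MTT added for 4 h, dissolved in DMSO, read at 570 nm. IC50 as mean of three independent experiments run in triplicate.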
# BV-2 [5] = assay: Antiinflammatory activity against LPS-induced mouse BV-2 cells assessed as decrease in ROS production at 10 to 40 uM after 6 hrs by DCFH-DA fluorescence probe based flow cytometric analysis; type: functional, cell-based; conditions: dose 10-40 µM
# How it was run: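 BV2 cells with LPS 1 μg/mL and compound at 10, 20 or 40 μM for 6 h, then DCFH-DA 20 μM final for 30 min at 37 °C. Washed in cold PBS and read by flow cytometry, excitation 485 nm and emission 530 nm.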
# [6] = Half life in Sprague-Dawley rat at 50 mg/kg, ip up to 24 hrs by LC-MS analysis; type: ADME, organism-based; conditions: in vivo; how it was run: as §1
# [7] = target: T1, Prostaglandin G/H synthase 2 (Mus musculus) (UniProt Q05769); assay: Inhibition of COX2 in LPS-induced mouse BV-2 cells assessed as reduction in PGE2 production after 24 hrs by ELISA; type: cell-based
# T1 sequence (whole entry): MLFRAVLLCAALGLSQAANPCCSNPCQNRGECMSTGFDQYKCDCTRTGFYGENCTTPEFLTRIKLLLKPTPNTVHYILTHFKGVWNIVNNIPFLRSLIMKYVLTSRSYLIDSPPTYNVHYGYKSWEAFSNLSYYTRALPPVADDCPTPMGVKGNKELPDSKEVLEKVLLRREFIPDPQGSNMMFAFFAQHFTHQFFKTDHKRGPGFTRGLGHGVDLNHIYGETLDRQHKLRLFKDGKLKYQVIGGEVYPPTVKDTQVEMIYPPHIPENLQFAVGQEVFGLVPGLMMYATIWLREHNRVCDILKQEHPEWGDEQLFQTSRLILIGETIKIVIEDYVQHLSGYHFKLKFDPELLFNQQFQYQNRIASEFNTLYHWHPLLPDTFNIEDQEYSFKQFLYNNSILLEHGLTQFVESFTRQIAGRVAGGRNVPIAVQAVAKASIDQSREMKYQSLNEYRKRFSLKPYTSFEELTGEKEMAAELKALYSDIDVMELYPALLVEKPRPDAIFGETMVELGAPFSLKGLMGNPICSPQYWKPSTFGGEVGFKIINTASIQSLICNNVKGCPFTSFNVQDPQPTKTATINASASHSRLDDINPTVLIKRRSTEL
# How it was run: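 BV2 cells at 5×10^5 cells/mL stimulated with LPS 1 μg/mL; compound at 10, 20 or 40 μM final for 24 h, DMSO in blanks. Supernatant TNF-α and IL-10 measured by sandwich ELISA and PGE2 by competitive ELISA, OD at 450 nm; at least three independent experiments.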
# C6 [8] = assay: Antiinflammatory activity against LPS-induced rat C6 cells assessed as decrease in GFAP protein expression at 20 uM after 24 hrs by DAPI staining based confocal laser microscopic method; type: functional, cell-based
# How it was run: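 Cells on glass slides with compound at 20 μM final for 24 h: C6 with LPS 10 μg/mL stained for GFAP, BV2 with LPS 1 μg/mL stained for Iba-1. Fixed in 4% paraformaldehyde, blocked in 1% BSA/0.3% Triton X-100, primary antibody 1:100 overnight at 4 °C, secondary 1:200, DAPI mount, confocal imaging. Intensity given as % of LPS group, n = 3.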
# [9] = Toxicity in Kunming mouse assessed as changes in kidney at 1000 mg/kg, po after 14 days; type: organism-based; conditions: in vivo, 336 h, time 14 day
# How it was run: (§4)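 Mice, five male and five female, given a single oral dose of 1000 mg/kg and observed for behaviour for 14 days. Heart, liver, kidney and stomach then examined grossly and after H&E staining, compared with vehicle controls.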
# [10] = Inhibition of LPS-induced NO production in mouse BV-2 cells incubated for 24 hrs by Griess reagent based assay; type: functional, cell-based; conditions: BV-2, 24 h
# How it was run: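 BV2 cells at 5×10^5 cells/mL, LPS 1 μg/mL plus compound at 2.5–40 μM final for 24 h. Supernatant nitrite measured with Griess reagent for 15 min at room temperature in the dark, 540 nm, against a NaNO2 standard curve; IC50 from three repeats.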
# [11] = Toxicity in po dose Kunming mouse after 14 days; type: organism-based; conditions: in vivo, time 14 day
# How it was run: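 Acute toxicity followed OECD guidelines in ten mice (five male, five female). A single oral dose of 1000 mg/kg was given, with a vehicle control group. Behaviour was observed over 14 days. Mice were then sacrificed for gross and H&E histological examination of heart, liver, kidney and stomach.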
# Homo sapiens = organism: Homo sapiens; assay: Selectivity index, ratio of IC50 for inhibition of human COX1 to IC50 for inhibition of human COX2
# Mus musculus [12] = assay: Antiinflammatory activity against LPS-induced hippocampal neuroinflammatory Kunming mouse model assessed as reduction in GFAP level in hippocampus at 50 mg/kg, ip administered bid for 6 days by Western blot analysis; type: functional, organism-based; conditions: time 6.0 day
# [13] = Toxicity in Kunming mouse assessed as changes in liver at 1000 mg/kg, po after 14 days; type: organism-based; conditions: in vivo, 336 h, time 14 day; how it was run: as §4
# C6 [14] = assay: Cytotoxicity against rat C6 cells assessed as reduction in cell viability after 24 hrs by MTT assay; type: cell-based; conditions: C6, 24 h; how it was run: as §3
# [15] = Toxicity in Kunming mouse assessed as behavioral changes at 1000 mg/kg, po up to 14 days; type: organism-based; conditions: in vivo, 336 h, time <=14 day; how it was run: as §4
# [16] = Tmax in Sprague-Dawley rat at 50 mg/kg, ip up to 24 hrs by LC-MS analysis; type: ADME, organism-based; conditions: in vivo; how it was run: as §1
# BV-2 [17] = assay: Antiinflammatory activity against LPS-induced mouse BV-2 cells assessed as decrease in INOS protein expression at 40 uM after 24 hrs by Western blot analysis relative to control; type: functional; parameters: scale not given: the % may be the effect or the level left; how it was run: as §2
# Mus musculus [18] = assay: Antiinflammatory activity against LPS-induced hippocampal neuroinflammatory Kunming mouse model assessed as increase in integral neurons at 50 mg/kg, ip administered bid for 6 days by Nissl staining based microscopic method; type: functional, organism-based; conditions: time 6.0 day
Structure (SMILES),Cmax [1],IC50 [2],Activity (BV-2 [3]),IC50 (BV-2 [4]),Activity (BV-2 [5]),half-life [6],inhibition [7],Activity (C6 [8]),Activity [9],IC50 [10],LD50 at 336 h [11],Ratio IC50 (Homo sapiens),Activity (Mus musculus [12]),Activity [13],IC50 (C6 [14]),Activity [15],Tmax [16],Activity (BV-2 [17]),Activity (Mus musculus [18])
Cc1ccc(C(=O)NCCc2c[nH]c3ccccc23)c(O)c1,2100 ng/mL,16.4 µM,inactive,> 100 µM,Active,13.9 h,Dose-dependent effect,Active,Non-Toxic,4.94 µM,> 1000 mg/kg,3.95,Active,Non-Toxic,> 100 µM,Non-Toxic,0.19 h,100%,Active
O=C(NCCc1c[nH]c2ccc(O)cc12)c1ccccc1Nc1ccccc1,6080 ng/mL,0.38 µM,Active,> 100 µM,Active,2.72 h,Dose-dependent effect,Active,Non-Toxic,37.2 µM,> 1000 mg/kg,0.76,Active,Non-Toxic,> 100 µM,Non-Toxic,0.92 h,inactive,Active
